Measured values reported in ChEMBL document CHEMBL4392821.
Calls of active or inactive are those of the source. Square brackets hold non-standard residues; d marks the D form. Peptide text beside a SMILES is read from it. * marks the point of attachment. ξ: configuration not given here. X1 = CCCCCCCCCCCCCCCC(=O)OCC(C*)OC(=O)CCCCCCCCCCCCCCC; Palmitoyl = CCCCCCCCCCCCCCCC(=O)*; ξC = NC(CS)C(=O)O

Legend:
Homo sapiens [1] = species: Homo sapiens; test: Agonist activity at human TLR2/TLR1 W258A mutant expressed in HEK293T cells coexpressing NF-kappaB-driven luciferase reporter at 100 nM after 6 hrs by luciferase reporter gene assay; type: cell-based
Procedure, shortened: (§1)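 HEK293T cells stably carrying an NF-κB-driven luciferase reporter, in DMEM, were plated 18 h before transfection. They were co-transfected by lipofection with WT or point-mutant human TLR(2–1) and TLR(1–2) ectodomain/TIR-swap chimeras, and expression was checked by immunoblot. After 24 h, cells were stimulated for 6 h with 100 nM agonist or 20 or 50 ng/mL Pam3CSK4, then lysed for a luciferase read-out.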

Homo sapiens [2] = species: Homo sapiens; test: Agonist activity at human TLR2/TLR1 I319A mutant expressed in HEK293T cells coexpressing NF-kappaB-driven luciferase reporter at 100 nM after 6 hrs by luciferase reporter gene assay; type: cell-based; procedure, shortened: as §1
Homo sapiens [3] = species: Homo sapiens; test: Agonist activity at human TLR2/TLR1 Y320A mutant expressed in HEK293T cells coexpressing NF-kappaB-driven luciferase reporter at 100 nM after 6 hrs by luciferase reporter gene assay; type: cell-based; procedure, shortened: as §1
[4] = biological target: T1, Toll-like receptor 1 (Homo sapiens) (UniProt Q15399); test: Induction of human TLR1 homodimerization expressed in insect Hi5 cells by size exclusion chromatography
T1 sequence (whole entry): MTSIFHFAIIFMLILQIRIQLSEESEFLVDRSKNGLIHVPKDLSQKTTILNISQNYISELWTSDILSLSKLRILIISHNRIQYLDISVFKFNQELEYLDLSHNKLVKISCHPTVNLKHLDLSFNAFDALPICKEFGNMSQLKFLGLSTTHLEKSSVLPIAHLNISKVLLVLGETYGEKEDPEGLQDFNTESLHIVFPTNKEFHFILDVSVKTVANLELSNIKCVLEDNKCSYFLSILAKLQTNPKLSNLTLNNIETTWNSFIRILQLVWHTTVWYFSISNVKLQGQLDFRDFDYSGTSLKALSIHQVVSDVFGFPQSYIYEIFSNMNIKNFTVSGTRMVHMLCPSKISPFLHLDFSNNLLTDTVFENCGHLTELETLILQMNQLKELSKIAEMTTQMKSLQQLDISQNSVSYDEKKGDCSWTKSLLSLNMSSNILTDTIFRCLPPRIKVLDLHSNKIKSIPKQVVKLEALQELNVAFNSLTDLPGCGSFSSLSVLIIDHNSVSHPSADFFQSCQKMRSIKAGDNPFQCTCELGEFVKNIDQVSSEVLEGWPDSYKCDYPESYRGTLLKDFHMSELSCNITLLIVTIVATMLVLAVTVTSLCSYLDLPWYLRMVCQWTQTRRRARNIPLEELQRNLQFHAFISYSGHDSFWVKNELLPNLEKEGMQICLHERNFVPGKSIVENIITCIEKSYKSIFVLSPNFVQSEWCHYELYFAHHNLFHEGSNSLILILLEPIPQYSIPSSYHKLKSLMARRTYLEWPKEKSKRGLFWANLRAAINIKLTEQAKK
Procedure, shortened: (§2)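 Human TLR1 and TLR2 ectodomains were made in Hi5 insect cells, partially deglycosylated, and had the protein A tag cleaved by thrombin before purification. Protein at 1 μM (each alone, or both together) was incubated with 30 μM ligand in 25 mM HEPES pH 8.0, 150 mM NaCl, 10% DMSO for 4 h at room temperature. Dimer formation was then analysed by analytical gel filtration on Superdex 200.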

Homo sapiens [5] = species: Homo sapiens; test: Agonist activity at human TLR2/TLR1 F312A mutant expressed in HEK293T cells coexpressing NF-kappaB-driven luciferase reporter at 100 nM after 6 hrs by luciferase reporter gene assay; type: cell-based; procedure, shortened: as §1
Homo sapiens [6] = species: Homo sapiens; test: Agonist activity at human TLR2/TLR1 F314A mutant expressed in HEK293T cells coexpressing NF-kappaB-driven luciferase reporter at 100 nM after 6 hrs by luciferase reporter gene assay; type: cell-based; procedure, shortened: as §1
Homo sapiens [7] = species: Homo sapiens; test: Agonist activity at human TLR2/TLR1 V339A mutant expressed in HEK293T cells coexpressing NF-kappaB-driven luciferase reporter at 100 nM after 6 hrs by luciferase reporter gene assay; type: cell-based; procedure, shortened: as §1
Homo sapiens [8] = species: Homo sapiens; test: Agonist activity at human TLR2/TLR1 H340A mutant expressed in HEK293T cells coexpressing NF-kappaB-driven luciferase reporter at 100 nM after 6 hrs by luciferase reporter gene assay; type: cell-based; procedure, shortened: as §1
Homo sapiens [9] = species: Homo sapiens; test: Agonist activity at human TLR1/TLR2 Y323A mutant expressed in HEK293T cells coexpressing NF-kappaB-driven luciferase reporter at 100 nM after 6 hrs by luciferase reporter gene assay; type: cell-based; procedure, shortened: as §1
Homo sapiens [10] = species: Homo sapiens; test: Agonist activity at human TLR1/TLR2 Y325A mutant expressed in HEK293T cells coexpressing NF-kappaB-driven luciferase reporter at 100 nM after 6 hrs by luciferase reporter gene assay; type: cell-based; procedure, shortened: as §1
Homo sapiens [11] = species: Homo sapiens; test: Agonist activity at human TLR1/TLR2 V348A mutant expressed in HEK293T cells coexpressing NF-kappaB-driven luciferase reporter at 100 nM after 6 hrs by luciferase reporter gene assay; type: cell-based; procedure, shortened: as §1
Homo sapiens [12] = species: Homo sapiens; test: Agonist activity at human TLR1/TLR2 F349A mutant expressed in HEK293T cells coexpressing NF-kappaB-driven luciferase reporter at 100 nM after 6 hrs by luciferase reporter gene assay; type: cell-based; procedure, shortened: as §1
Homo sapiens [13] = species: Homo sapiens; test: Agonist activity at human TLR1/TLR2 D327A mutant expressed in HEK293T cells coexpressing NF-kappaB-driven luciferase reporter at 100 nM after 6 hrs by luciferase reporter gene assay; type: cell-based; procedure, shortened: as §1
Homo sapiens [14] = species: Homo sapiens; test: Agonist activity at human TLR1/TLR2 L328A mutant expressed in HEK293T cells coexpressing NF-kappaB-driven luciferase reporter at 100 nM after 6 hrs by luciferase reporter gene assay; type: cell-based; procedure, shortened: as §1
Homo sapiens [15] = species: Homo sapiens; test: Agonist activity at human TLR1/TLR2 Y332A mutant expressed in HEK293T cells coexpressing NF-kappaB-driven luciferase reporter at 100 nM after 6 hrs by luciferase reporter gene assay; type: cell-based; procedure, shortened: as §1
Homo sapiens [16] = species: Homo sapiens; test: Agonist activity at human TLR1/TLR2 L350A mutant expressed in HEK293T cells coexpressing NF-kappaB-driven luciferase reporter at 100 nM after 6 hrs by luciferase reporter gene assay; type: cell-based; procedure, shortened: as §1
Homo sapiens [17] = species: Homo sapiens; test: Agonist activity at human TLR1/TLR2 Y376 mutant expressed in HEK293T cells coexpressing NF-kappaB-driven luciferase reporter at 100 nM after 6 hrs by luciferase reporter gene assay; type: cell-based; procedure, shortened: as §1
[18] = biological target: T2, Toll-like receptor 1/2 (Homo sapiens) (UniProt O60603+Q15399); test: Antagonist activity at TLR2/TLR1 in human THP1 cells assessed as reduction in diprovoci-induced TNF production at 5 uM pre-incubated for 1 hr before diprovocim stimulation for 4 hrs by ELISA method; type: cell-based
[19] = biological target: T2, Toll-like receptor 1/2 (Homo sapiens); test: Antagonist activity at TLR2/TLR1 in human THP1 cells assessed as reduction in diprovoci-induced TNF production at 50 uM pre-incubated for 1 hr before diprovocim stimulation for 4 hrs by ELISA method; type: cell-based
[20] = biological target: T2, Toll-like receptor 1/2 (Homo sapiens); test: Induction of human TLR2/TLR1 heterodimerization expressed in insect Hi5 cells by size exclusion chromatography; procedure, shortened: as §2
[21] = biological target: Toll-like receptor 2 (Homo sapiens) (UniProt O60603); test: Induction of human TLR2 homodimerization expressed in insect Hi5 cells by size exclusion chromatography; procedure, shortened: as §2
Homo sapiens [22] = species: Homo sapiens; test: Agonist activity at human TLR2/TLR1 F312A mutant expressed in HEK293T cells coexpressing NF-kappaB-driven luciferase reporter at 50 ng/ml after 6 hrs by luciferase reporter gene assay; type: cell-based; procedure, shortened: as §1
Homo sapiens [23] = species: Homo sapiens; test: Agonist activity at human TLR2/TLR1 Y320A mutant expressed in HEK293T cells coexpressing NF-kappaB-driven luciferase reporter at 50 ng/ml after 6 hrs by luciferase reporter gene assay; type: cell-based; procedure, shortened: as §1
Homo sapiens [24] = species: Homo sapiens; test: Agonist activity at human TLR2/TLR1 I319A mutant expressed in HEK293T cells coexpressing NF-kappaB-driven luciferase reporter at 50 ng/ml after 6 hrs by luciferase reporter gene assay; type: cell-based; procedure, shortened: as §1
Homo sapiens [25] = species: Homo sapiens; test: Agonist activity at human TLR2/TLR1 W258A mutant expressed in HEK293T cells coexpressing NF-kappaB-driven luciferase reporter at 50 ng/ml after 6 hrs by luciferase reporter gene assay; type: cell-based; procedure, shortened: as §1
Homo sapiens [26] = species: Homo sapiens; test: Agonist activity at human TLR2/TLR1 F314A mutant expressed in HEK293T cells coexpressing NF-kappaB-driven luciferase reporter at 50 ng/ml after 6 hrs by luciferase reporter gene assay; type: cell-based; procedure, shortened: as §1
Homo sapiens [27] = species: Homo sapiens; test: Agonist activity at human TLR2/TLR1 V339A mutant expressed in HEK293T cells coexpressing NF-kappaB-driven luciferase reporter at 50 ng/ml after 6 hrs by luciferase reporter gene assay; type: cell-based; procedure, shortened: as §1
Homo sapiens [28] = species: Homo sapiens; test: Agonist activity at human TLR2/TLR1 H340A mutant expressed in HEK293T cells coexpressing NF-kappaB-driven luciferase reporter at 50 ng/ml after 6 hrs by luciferase reporter gene assay; type: cell-based; procedure, shortened: as §1
Homo sapiens [29] = species: Homo sapiens; test: Agonist activity at human TLR1/TLR2 Y323A mutant expressed in HEK293T cells coexpressing NF-kappaB-driven luciferase reporter at 20 ng/ml after 6 hrs by luciferase reporter gene assay; type: cell-based; procedure, shortened: as §1
Homo sapiens [30] = species: Homo sapiens; test: Agonist activity at human TLR1/TLR2 Y325A mutant expressed in HEK293T cells coexpressing NF-kappaB-driven luciferase reporter at 20 ng/ml after 6 hrs by luciferase reporter gene assay; type: cell-based; procedure, shortened: as §1
Homo sapiens [31] = species: Homo sapiens; test: Agonist activity at human TLR1/TLR2 V348A mutant expressed in HEK293T cells coexpressing NF-kappaB-driven luciferase reporter at 20 ng/ml after 6 hrs by luciferase reporter gene assay; type: cell-based; procedure, shortened: as §1
Homo sapiens [32] = species: Homo sapiens; test: Agonist activity at human TLR1/TLR2 F349A mutant expressed in HEK293T cells coexpressing NF-kappaB-driven luciferase reporter at 20 ng/ml after 6 hrs by luciferase reporter gene assay; type: cell-based; procedure, shortened: as §1
Homo sapiens [33] = species: Homo sapiens; test: Agonist activity at human TLR1/TLR2 D327A mutant expressed in HEK293T cells coexpressing NF-kappaB-driven luciferase reporter at 20 ng/ml after 6 hrs by luciferase reporter gene assay; type: cell-based; procedure, shortened: as §1
Homo sapiens [34] = species: Homo sapiens; test: Agonist activity at human TLR1/TLR2 L328A mutant expressed in HEK293T cells coexpressing NF-kappaB-driven luciferase reporter at 20 ng/ml after 6 hrs by luciferase reporter gene assay; type: cell-based; procedure, shortened: as §1
Homo sapiens [35] = species: Homo sapiens; test: Agonist activity at human TLR1/TLR2 Y332A mutant expressed in HEK293T cells coexpressing NF-kappaB-driven luciferase reporter at 20 ng/ml after 6 hrs by luciferase reporter gene assay; type: cell-based; procedure, shortened: as §1
Homo sapiens [36] = species: Homo sapiens; test: Agonist activity at human TLR1/TLR2 L350A mutant expressed in HEK293T cells coexpressing NF-kappaB-driven luciferase reporter at 20 ng/ml after 6 hrs by luciferase reporter gene assay; type: cell-based; procedure, shortened: as §1
Homo sapiens [37] = species: Homo sapiens; test: Agonist activity at human TLR1/TLR2 Y376 mutant expressed in HEK293T cells coexpressing NF-kappaB-driven luciferase reporter at 20 ng/ml after 6 hrs by luciferase reporter gene assay; type: cell-based; procedure, shortened: as §1

Sequence of Toll-like receptor 2 (Homo sapiens) (O60603 whole entry): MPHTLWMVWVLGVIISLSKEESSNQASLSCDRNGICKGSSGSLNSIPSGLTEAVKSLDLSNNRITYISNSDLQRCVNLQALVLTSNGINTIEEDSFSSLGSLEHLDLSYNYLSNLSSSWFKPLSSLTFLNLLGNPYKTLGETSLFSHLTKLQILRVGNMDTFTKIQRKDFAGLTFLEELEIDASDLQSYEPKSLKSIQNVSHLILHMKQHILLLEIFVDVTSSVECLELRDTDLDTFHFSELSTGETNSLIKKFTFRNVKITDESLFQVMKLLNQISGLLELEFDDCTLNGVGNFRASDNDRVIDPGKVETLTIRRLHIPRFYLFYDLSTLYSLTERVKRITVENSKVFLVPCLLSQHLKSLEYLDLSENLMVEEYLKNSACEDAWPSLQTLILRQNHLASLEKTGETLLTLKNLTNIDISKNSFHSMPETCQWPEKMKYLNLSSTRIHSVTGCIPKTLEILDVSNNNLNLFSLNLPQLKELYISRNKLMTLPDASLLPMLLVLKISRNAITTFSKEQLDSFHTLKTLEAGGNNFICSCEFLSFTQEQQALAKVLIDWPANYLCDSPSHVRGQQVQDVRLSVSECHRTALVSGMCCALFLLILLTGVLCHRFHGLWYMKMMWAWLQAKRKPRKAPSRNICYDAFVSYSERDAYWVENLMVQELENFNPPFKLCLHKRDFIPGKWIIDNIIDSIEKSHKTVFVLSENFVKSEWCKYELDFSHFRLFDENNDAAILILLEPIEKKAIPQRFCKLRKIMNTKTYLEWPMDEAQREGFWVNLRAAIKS

O=C(N[C@H]1C[C@@H]1c1ccccc1)[C@@H]1CN(C(=O)c2ccc(C(=O)N3C[C@@H](C(=O)N[C@H]4C[C@@H]4c4ccccc4)[C@H](C(=O)N[C@H]4C[C@@H]4c4ccccc4)C3)cc2)C[C@H]1C(=O)N[C@H]1C[C@@H]1c1ccccc1
active: Activity (Homo sapiens [5]) | Activity (Homo sapiens [6]) | Activity (Homo sapiens [13]) | Activity (Homo sapiens [14]) | Activity (Homo sapiens [15]) | Activity (Homo sapiens [16]) | Activity (Homo sapiens [17])
inactive: Activity (Homo sapiens [1]) | Activity (Homo sapiens [2]) | Activity (Homo sapiens [3]) | Activity [4] | Activity (Homo sapiens [7]) | Activity (Homo sapiens [8]) | Activity (Homo sapiens [9]) | Activity (Homo sapiens [10]) | Activity (Homo sapiens [11]) | Activity (Homo sapiens [12])

O=C(N[C@H]1C[C@@H]1c1ccccc1)[C@@H]1CN(C(=O)c2ccccc2)C[C@H]1C(=O)N[C@H]1C[C@@H]1c1ccccc1
active: inhibition [18] | inhibition [19]

CCCCCCCCCCCCCCCC(=O)NC(CSCC(COC(=O)CCCCCCCCCCCCCCC)OC(=O)CCCCCCCCCCCCCCC)C(=O)N[C@@H](CO)C(=O)N[C@@H](CCCCN)C(=O)N[C@@H](CCCCN)C(=O)N[C@@H](CCCCN)C(=O)N[C@@H](CCCCN)C(=O)O (stereo partly drawn) (Palmitoyl-[ξC](X1)SKKKK-OH)
inactive: Activity [21] | Activity (Homo sapiens [22]) | Activity (Homo sapiens [23]) | Activity (Homo sapiens [24]) | Activity (Homo sapiens [25]) | Activity [4] | Activity (Homo sapiens [26]) | Activity (Homo sapiens [27]) | Activity (Homo sapiens [28]) | Activity (Homo sapiens [29]) | Activity (Homo sapiens [30]) | Activity (Homo sapiens [31]) | Activity (Homo sapiens [32]) | Activity (Homo sapiens [33]) | Activity (Homo sapiens [34]) | Activity (Homo sapiens [35]) | Activity (Homo sapiens [36]) | Activity (Homo sapiens [37])
active: Activity [20]
